What was measured:
Assay type in all cases: functional
DU-145 [1] = experiment: Cytotoxicity against human DU145 cells assessed as cellular growth at 10 uM after 48 hrs by SRB assay
Summary of the method: (§1)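 NCI60 single-dose screen of cells in RPMI 1640 with 5% FBS and 2 mM L-glutamine, preincubated 24 h at 37 °C, 5% CO₂. Cells were then exposed 48 h to compound added from DMSO stock. TCA-fixed, stained with 0.4% SRB in 1% acetic acid, dye solubilised in 10 mM Tris base and read at 515 nm. Growth is given as percent of untreated control.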

KM12 [2] = experiment: Cytotoxicity against human KM12 cells assessed as cellular growth at 10 uM after 48 hrs by SRB assay; summary of the method: as §1
NCI-H522 = experiment: Cytotoxicity against human NCI-H522 cells assessed as cellular growth at 10 uM after 48 hrs by SRB assay
Summary of the method: (§2)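 NCI-60 panel lines grown in RPMI 1640 with 5% FBS and 2 mM L-glutamine. Plated at 5000–40,000 cells/well and preincubated 24 h at 37 °C, 5% CO₂, with time-zero plates fixed in TCA. Compounds, dissolved in DMSO and diluted in medium, were applied for 48 h. Cells were TCA-fixed (10% final for adherent, 16% for suspension) and stained with 0.4% SRB in 1% acetic acid. Dye was solubilised in 10 mM Tris base and read at 515 nm; growth was expressed as a percentage of untreated control.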

RPMI-8226 = experiment: Cytotoxicity against human RPMI8226 cells assessed as cellular growth at 10 uM after 48 hrs by SRB assay; summary of the method: as §2
HOP-62 = experiment: Cytotoxicity against human HOP62 cells assessed as cellular growth at 10 uM after 48 hrs by SRB assay; summary of the method: as §1
EKVX = experiment: Cytotoxicity against human EKVX cells assessed as cellular growth at 10 uM after 48 hrs by SRB assay; summary of the method: as §1
U-251 = experiment: Cytotoxicity against human U251 cells assessed as cellular growth at 10 uM after 48 hrs by SRB assay; summary of the method: as §2
M14 = experiment: Cytotoxicity against human M14 cells assessed as cellular growth at 10 uM after 48 hrs by SRB assay; summary of the method: as §1
OVCAR-5 = experiment: Cytotoxicity against human OVCAR5 cells assessed as cellular growth at 10 uM after 48 hrs by SRB assay; summary of the method: as §2
NCI/ADR-RES = experiment: Cytotoxicity against human NCI/ADR-RES cells assessed as cellular growth at 10 uM after 48 hrs by SRB assay; summary of the method: as §2
BT-549 = experiment: Cytotoxicity against human BT549 cells assessed as cellular growth at 10 uM after 48 hrs by SRB assay; summary of the method: as §1
MDA-MB-468 = experiment: Cytotoxicity against human MDA-MB-468 cells assessed as cellular growth at 10 uM after 48 hrs by SRB assay; summary of the method: as §2
KM12 [3] = experiment: Antitumor activity against human KM12 cells after 48 hrs by SRB assay; details: KM12, 48 h
Summary of the method: (§3)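 NCI60 panel in RPMI 1640 with 5% FBS and 2 mM L-glutamine. Cells were plated at 5000–40,000/well by doubling time, held 24 h, then time-zero plates were TCA-fixed. Five concentrations (10-fold or half-log dilutions of DMSO stocks) were applied for 48 h at 37 °C, 5% CO2. Cells were fixed with cold TCA (10% final adherent, 16% suspension) and stained with 0.4% SRB. Bound dye was dissolved in 10 mM Tris and read at 515 nm. GI50, TGI and LC50 were calculated per line.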

MDA-MB-435 = experiment: Antitumor activity against human MDA-MB-435 cells after 48 hrs by SRB assay; details: MDA-MB-435, 48 h; summary of the method: as §3
RXF 393 = experiment: Antitumor activity against human RXF393 cells after 48 hrs by SRB assay; details: RXF 393, 48 h; summary of the method: as §3
T47D = experiment: Antitumor activity against human T47D cells after 48 hrs by SRB assay
Summary of the method: (§4)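 NCI60 panel cells grown in RPMI 1640 with 5% FBS and 2 mM L-glutamine, plated at 5000–40,000 cells/well and preincubated 24 h at 37 °C, 5% CO₂. Compound was added from DMSO at five concentrations, 10-fold or 1/2 log dilutions, then incubated 48 h.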

DU-145 [4] = experiment: Antitumor activity against human DU145 cells after 48 hrs by SRB assay; details: DU-145, 48 h; summary of the method: as §3
TK-10 = experiment: Antitumor activity against human TK10 cells after 48 hrs by SRB assay; details: TK-10, 48 h; summary of the method: as §4
SN12C = experiment: Antitumor activity against human SN12C cells after 48 hrs by SRB assay; summary of the method: as §4
CAKI-1 = experiment: Antitumor activity against human Caki1 cells after 48 hrs by SRB assay; details: CAKI-1, 48 h; summary of the method: as §3
UACC-62 = experiment: Antitumor activity against human UACC62 cells after 48 hrs by SRB assay; details: UACC-62, 48 h; summary of the method: as §4
NCI-H460 = experiment: Antitumor activity against human NCI-H460 cells after 48 hrs by SRB assay; details: NCI-H460, 48 h; summary of the method: as §3
A549 = experiment: Antitumor activity against human A549 cells after 48 hrs by SRB assay; details: A549, 48 h; summary of the method: as §3
[5] = read-out: LC50 (the source's name)
[6] = read-out: pLC50 (the source's name) (converted)

COc1ccc(/C(=C2\O[C@@H]([C@H]3COC(C)(C)O3)[C@H]3OC(C)(C)O[C@@H]23)c2cc(OC)c(OC)c(OC)c2)cc1O
Activity (DU-145 [1]): 45.59% | Activity (KM12 [2]): 5.71% | Activity (NCI-H522): 51.79% | Activity (RPMI-8226): 36.38% | Activity (HOP-62): 91.26% | Activity (EKVX): 100.52% | Activity (U-251): 61.19% | Activity (M14): 19.53% | Activity (OVCAR-5): 92.89% | Activity (NCI/ADR-RES): -10.52% | Activity (BT-549): 67.52% | Activity (MDA-MB-468): 112.6% | GI50 (KM12 [3]): 4.1 µM | LC50 (KM12 [3]): 72.9 µM | TGI (KM12 [3]): 17.8 µM | GI50 (MDA-MB-435): 3.61 µM | TGI (MDA-MB-435): 17.5 µM | CC50 (MDA-MB-435; [5]): > 100 µM | GI50 (RXF 393): 2.54 µM | TGI (RXF 393): 5.99 µM | CC50 (RXF 393; [5]): 32.6 µM | GI50 (T47D; read-out: GI50): 63.6 µM | CC50 (T47D; [5]): > 100 µM | TGI (T47D; read-out: TGI): > 100 µM | GI50 (T47D; read-out: pGI50 (converted)): 44.7 µM | CC50 (T47D; [6]): > 100 µM | TGI (T47D; read-out: pTGI (converted)): > 100 µM | GI50 (DU-145 [4]; read-out: GI50): 3.93 µM | CC50 (DU-145 [4]; [5]): > 100 µM | TGI (DU-145 [4]; read-out: TGI): > 100 µM | GI50 (DU-145 [4]; read-out: pGI50 (converted)): 3.89 µM | CC50 (DU-145 [4]; [6]): > 100 µM | TGI (DU-145 [4]; read-out: pTGI (converted)): > 100 µM | GI50 (TK-10; read-out: GI50): 3.66 µM | CC50 (TK-10; [5]): > 100 µM | TGI (TK-10; read-out: TGI): 86.3 µM | GI50 (TK-10; read-out: pGI50 (converted)): 36.3 µM | CC50 (TK-10; [6]): > 100 µM | TGI (TK-10; read-out: pTGI (converted)): 87.1 µM | CC50 (SN12C; [5]): > 100 µM | TGI (SN12C; read-out: TGI): > 100 µM | GI50 (SN12C; read-out: pGI50 (converted)): 8.91 µM | CC50 (SN12C; [6]): > 100 µM | TGI (SN12C; read-out: pTGI): > 100 µM | GI50 (CAKI-1; read-out: GI50): 14.6 µM | CC50 (CAKI-1; [5]): > 100 µM | TGI (CAKI-1; read-out: TGI): 42.2 µM | GI50 (CAKI-1; read-out: pGI50 (converted)): 14.8 µM | CC50 (CAKI-1; [6]): > 100 µM | TGI (CAKI-1; read-out: pTGI (converted)): 42.7 µM | GI50 (UACC-62; read-out: GI50): 22.9 µM | CC50 (UACC-62; [5]): > 100 µM | TGI (UACC-62; read-out: TGI): 57.6 µM | GI50 (UACC-62; read-out: pGI50 (converted)): 22.9 µM | CC50 (UACC-62; [6]): > 100 µM | TGI (UACC-62; read-out: pTGI (converted)): 57.5 µM | GI50 (NCI-H460; read-out: GI50): 29.3 µM | CC50 (NCI-H460; [5]): > 100 µM | TGI (NCI-H460; read-out: TGI): > 100 µM | GI50 (NCI-H460; read-out: pGI50 (converted)): 29.5 µM | CC50 (NCI-H460; [6]): > 100 µM | TGI (NCI-H460; read-out: pTGI): > 100 µM | GI50 (A549; read-out: GI50): 22.7 µM | CC50 (A549; [5]): > 100 µM | TGI (A549; read-out: TGI): > 100 µM | GI50 (A549; read-out: pGI50 (converted)): 22.9 µM | CC50 (A549; [6]): > 100 µM | TGI (A549; read-out: pTGI (converted)): > 100 µM

Source: ChEMBL document CHEMBL1828575, “Design, synthesis and antiproliferative activities of biarylolefins based on polyhydroxylated and carbohydrate scaffolds” (Eur J Med Chem, 2011)
